Source: ChEMBL document CHEMBL2062428, “Cyclooxygenase-1-selective inhibitors based on the (E)-2'-des-methyl-sulindac sulfide scaffold” (J Med Chem, 2012)

Each compound was assayed against T1, Prostaglandin G/H synthase 1 (Ovis aries) (UniProt P05979) (assay: Inhibition of ovine COX-1 using [14C] arachidonic acid as substrate at 4 uM preincubated for 17 mins before substrate addition measured after 3 mins by thin-layer chromatographic analysis).
T1 sequence (whole entry): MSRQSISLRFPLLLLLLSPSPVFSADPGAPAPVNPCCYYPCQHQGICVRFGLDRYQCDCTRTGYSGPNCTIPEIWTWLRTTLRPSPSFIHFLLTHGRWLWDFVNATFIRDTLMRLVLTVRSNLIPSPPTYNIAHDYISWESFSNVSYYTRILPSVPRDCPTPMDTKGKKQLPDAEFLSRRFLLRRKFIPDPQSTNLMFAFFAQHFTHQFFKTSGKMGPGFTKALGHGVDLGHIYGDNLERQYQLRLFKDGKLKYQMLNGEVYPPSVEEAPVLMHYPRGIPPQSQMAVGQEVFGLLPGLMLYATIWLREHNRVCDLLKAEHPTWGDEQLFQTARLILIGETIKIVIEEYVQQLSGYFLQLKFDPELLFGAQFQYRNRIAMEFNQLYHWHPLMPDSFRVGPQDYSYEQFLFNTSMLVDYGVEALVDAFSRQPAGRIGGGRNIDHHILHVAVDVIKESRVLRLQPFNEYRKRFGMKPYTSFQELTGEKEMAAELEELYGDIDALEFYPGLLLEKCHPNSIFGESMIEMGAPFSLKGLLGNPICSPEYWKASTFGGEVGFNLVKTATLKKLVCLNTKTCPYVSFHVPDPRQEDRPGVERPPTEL
Method in brief: (§1)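 Purified ovine COX-1 or murine COX-2 preincubated with a single 4 μM inhibitor concentration for 17 min. […] Reaction quenched; radioactive products extracted and quantified. Mean ± SEM of two experiments.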

With `O=C(O)CC1=C/C(=C\c2cccc3cccnc23)c2ccc(F)cc21` as the compound, how does the inhibition read?
The inhibition was 51%.

For `CSc1ccc(/C=C2\C=C(CC(N)=O)c3cc(F)ccc32)cc1`, which inhibition is on record?
The inhibition was 21%.

How did the inhibition turn out when `O=C(O)CC1=C/C(=C\c2ccc(Br)cc2)c2ccc(F)cc21` was run?
The inhibition was 73%.

How did the inhibition turn out when `CSc1ccc(/C=C2\C=C(CC(=O)NS(=O)(=O)c3ccc(Br)cc3)c3cc(F)ccc32)cc1` was run?
Its inhibition is 40%.

For `O=C(O)CC1=C/C(=C\c2ccc3nccnc3c2)c2ccc(F)cc21`, which inhibition is on record?
Its inhibition is 31%.

With `CSc1ccc(/C=C2\C=C(CC(=O)OC(C)C)c3cc(F)ccc32)cc1` as the compound, how does the inhibition read?
The inhibition was 27%.

`O=C(O)CC1=C/C(=C\c2cccc(-c3ccc4c(c3)OCO4)n2)c2ccc(F)cc21` was tested. Which inhibition did it give?
The inhibition was 59%.

For `O=C(O)CC1=C/C(=C\c2ccc3cccnc3n2)c2ccc(F)cc21`, which inhibition is on record?
Its inhibition is 14%.

For `CCOC(=O)C(C)(C)C1=C/C(=C\c2cc(-c3ccc(C)cc3)on2)c2ccc(F)cc21`, which inhibition is on record?
Its inhibition is 37%.

With `CSc1ccc(/C=C2\C=C(CC(=O)NS(=O)(=O)c3ccc(C(C)C)cc3)c3cc(F)ccc32)cc1` as the compound, how does the inhibition read?
Its inhibition is 45%.

With `C#CCOc1ccc(/C=C2\C=C(CC(=O)O)c3cc(F)ccc32)cc1OCC` as the compound, how does the inhibition read?
The inhibition was 68%.

`O=C(O)CC1=C/C(=C\c2ccc(-c3ccccc3)c(F)c2)c2ccc(F)cc21` was tested. Which inhibition did it give?
Its inhibition is 44%.

`CSc1ccc(/C=C2\C=C(CC(=O)NS(=O)(=O)c3ccccc3C)c3cc(F)ccc32)cc1` was tested. Which inhibition did it give?
Its inhibition is 60%.

With `C#Cc1ccc(/C=C2\C=C(CC(=O)O)c3cc(F)ccc32)cc1` as the compound, how does the inhibition read?
Its inhibition is 62%.

`CCOC(=O)C(C)(C)C1=C/C(=C\c2ccc(-c3ccc(F)cc3)cc2)c2ccc(F)cc21` was tested. Which inhibition did it give?
The inhibition was 10%.

Which inhibition does the source give for `CCOC(=O)C(C)(C)C1=C/C(=C\c2ccc(-c3ccccc3)c(F)c2)c2ccc(F)cc21` here?
Its inhibition is 40%.

For `O=C(CC1=C/C(=C\c2ccc(-c3ccccc3)cc2)c2ccc(F)cc21)NS(=O)(=O)C(F)(F)F`, which inhibition is on record?
The inhibition was 99%.

Which inhibition does the source give for `O=C(O)CC1=C/C(=C\c2cccc(-c3ccc(F)cc3)n2)c2ccc(F)cc21` here?
Its inhibition is 17%.

With `CCOC(=O)CC1=C/C(=C\c2ccc(SC)cc2)c2ccc(F)cc21` as the compound, how does the inhibition read?
Its inhibition is 20%.

How did the inhibition turn out when `O=C(O)CC1=C/C(=C\c2ccc(C(F)(F)F)cc2)c2ccc(F)cc21` was run?
Its inhibition is 81%.

Which inhibition does the source give for `C[S+]([O-])c1ccc(/C=C2\C=C(CC(=O)O)c3cc(F)ccc32)cc1` (configuration not stated) here?
The inhibition was 27%.

With `CSc1ccc(/C=C2\C=C(CC(=O)NS(=O)(=O)c3ccc(C(F)(F)F)cc3)c3cc(F)ccc32)cc1` as the compound, how does the inhibition read?
The inhibition was 48%.

For `O=C(O)CC1=C/C(=C\c2ccc3c(c2)Cc2ccccc2-3)c2ccc(F)cc21`, which inhibition is on record?
Its inhibition is 70%.

How did the inhibition turn out when `Cc1nc(-c2ccccc2)ncc1/C=C1\C=C(CC(=O)O)c2cc(F)ccc21` was run?
Its inhibition is 19%.

With `CCOC(=O)C(C)C1=C/C(=C\c2ccc(-c3ccccc3)cc2)c2ccc(F)cc21` (configuration not stated) as the compound, how does the inhibition read?
Its inhibition is 30%.

`CS(=O)(=O)c1ccc(-c2cccc(/C=C3\C=C(CC(=O)O)c4cc(F)ccc43)n2)cc1` was tested. Which inhibition did it give?
Its inhibition is 13%.

With `O=C(O)CC1=C/C(=C\c2ccc([S+]([O-])C(F)(F)F)cc2)c2ccc(F)cc21` (configuration not stated) as the compound, how does the inhibition read?
The inhibition was 51%.

How did the inhibition turn out when `CSc1ccc(-c2ccc(/C=C3\C=C(CC(=O)O)c4cc(F)ccc43)cc2)cc1` was run?
Its inhibition is 68%.

How did the inhibition turn out when `COc1ccc2c(c1)C(CC(=O)O)=C/C2=C\c1ccc(-c2ccccc2)cc1` was run?
The inhibition was 38%.

Which inhibition does the source give for `O=C(O)CC1=C/C(=C\c2ccc3cccnc3c2)c2ccc(F)cc21` here?
Its inhibition is 58%.

How did the inhibition turn out when `CCOC(=O)C(C)(C)C1=C/C(=C\c2cccc(-c3ccccc3)c2)c2ccc(F)cc21` was run?
The inhibition was 24%.

What follows are compounds tested against T2, Prostaglandin G/H synthase 2 (Mus musculus) (UniProt Q05769) (assay: Inhibition of mouse COX-2 using [14C] arachidonic acid as substrate at 4 uM preincubated for 17 mins before substrate addition measured after 3 mins by thin-layer chromatographic analysis).
T2 sequence (whole entry): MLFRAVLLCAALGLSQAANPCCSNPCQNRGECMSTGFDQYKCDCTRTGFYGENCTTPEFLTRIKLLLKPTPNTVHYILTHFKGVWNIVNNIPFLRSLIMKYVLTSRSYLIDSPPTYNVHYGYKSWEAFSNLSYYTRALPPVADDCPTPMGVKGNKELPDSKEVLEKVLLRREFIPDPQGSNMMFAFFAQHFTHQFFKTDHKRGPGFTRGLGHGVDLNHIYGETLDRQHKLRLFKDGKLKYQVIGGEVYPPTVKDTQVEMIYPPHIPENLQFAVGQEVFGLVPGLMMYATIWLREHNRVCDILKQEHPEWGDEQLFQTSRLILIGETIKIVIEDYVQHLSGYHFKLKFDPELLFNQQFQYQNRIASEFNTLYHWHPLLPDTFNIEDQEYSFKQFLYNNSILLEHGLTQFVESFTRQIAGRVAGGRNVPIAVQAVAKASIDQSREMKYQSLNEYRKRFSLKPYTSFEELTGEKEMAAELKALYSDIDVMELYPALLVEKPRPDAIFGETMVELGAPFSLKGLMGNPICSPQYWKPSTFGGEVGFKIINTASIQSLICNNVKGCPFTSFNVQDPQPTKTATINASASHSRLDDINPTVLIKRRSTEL
Method in brief: as §1

For `O=C(O)CC1=C/C(=C\c2cccc3cccnc23)c2ccc(F)cc21`, which inhibition is on record?
The inhibition was 0%.

How did the inhibition turn out when `CSc1ccc(/C=C2\C=C(CC(N)=O)c3cc(F)ccc32)cc1` was run?
Its inhibition is 5%.

With `O=C(O)CC1=C/C(=C\c2ccc(Br)cc2)c2ccc(F)cc21` as the compound, how does the inhibition read?
Its inhibition is 34%.

`CSc1ccc(/C=C2\C=C(CC(=O)NS(=O)(=O)c3ccc(Br)cc3)c3cc(F)ccc32)cc1` was tested. Which inhibition did it give?
Its inhibition is 30%.

`O=C(O)CC1=C/C(=C\c2ccc3nccnc3c2)c2ccc(F)cc21` was tested. Which inhibition did it give?
The inhibition was 29%.

With `CSc1ccc(/C=C2\C=C(CC(=O)OC(C)C)c3cc(F)ccc32)cc1` as the compound, how does the inhibition read?
The inhibition was 0%.

For `O=C(O)CC1=C/C(=C\c2cccc(-c3ccc4c(c3)OCO4)n2)c2ccc(F)cc21`, which inhibition is on record?
Its inhibition is 43%.

How did the inhibition turn out when `O=C(O)CC1=C/C(=C\c2ccc3cccnc3n2)c2ccc(F)cc21` was run?
Its inhibition is 42%.

With `CCOC(=O)C(C)(C)C1=C/C(=C\c2cc(-c3ccc(C)cc3)on2)c2ccc(F)cc21` as the compound, how does the inhibition read?
Its inhibition is 0%.

For `CSc1ccc(/C=C2\C=C(CC(=O)NS(=O)(=O)c3ccc(C(C)C)cc3)c3cc(F)ccc32)cc1`, which inhibition is on record?
Its inhibition is 2%.

How did the inhibition turn out when `C#CCOc1ccc(/C=C2\C=C(CC(=O)O)c3cc(F)ccc32)cc1OCC` was run?
Its inhibition is 20%.

Which inhibition does the source give for `O=C(O)CC1=C/C(=C\c2ccc(-c3ccccc3)c(F)c2)c2ccc(F)cc21` here?
Its inhibition is 34%.

For `CSc1ccc(/C=C2\C=C(CC(=O)NS(=O)(=O)c3ccccc3C)c3cc(F)ccc32)cc1`, which inhibition is on record?
Its inhibition is 36%.

Which inhibition does the source give for `C#Cc1ccc(/C=C2\C=C(CC(=O)O)c3cc(F)ccc32)cc1` here?
The inhibition was 17%.

How did the inhibition turn out when `CCOC(=O)C(C)(C)C1=C/C(=C\c2ccc(-c3ccc(F)cc3)cc2)c2ccc(F)cc21` was run?
The inhibition was 0%.

For `CCOC(=O)C(C)(C)C1=C/C(=C\c2ccc(-c3ccccc3)c(F)c2)c2ccc(F)cc21`, which inhibition is on record?
The inhibition was 15%.

For `O=C(CC1=C/C(=C\c2ccc(-c3ccccc3)cc2)c2ccc(F)cc21)NS(=O)(=O)C(F)(F)F`, which inhibition is on record?
The inhibition was 15%.

Which inhibition does the source give for `O=C(O)CC1=C/C(=C\c2cccc(-c3ccc(F)cc3)n2)c2ccc(F)cc21` here?
Its inhibition is 81%.

With `CCOC(=O)CC1=C/C(=C\c2ccc(SC)cc2)c2ccc(F)cc21` as the compound, how does the inhibition read?
The inhibition was 0%.

`O=C(O)CC1=C/C(=C\c2ccc(C(F)(F)F)cc2)c2ccc(F)cc21` was tested. Which inhibition did it give?
Its inhibition is 60%.

Which inhibition does the source give for `C[S+]([O-])c1ccc(/C=C2\C=C(CC(=O)O)c3cc(F)ccc32)cc1` (configuration not stated) here?
The inhibition was 8.5%.

With `CSc1ccc(/C=C2\C=C(CC(=O)NS(=O)(=O)c3ccc(C(F)(F)F)cc3)c3cc(F)ccc32)cc1` as the compound, how does the inhibition read?
The inhibition was 19%.

How did the inhibition turn out when `O=C(O)CC1=C/C(=C\c2ccc3c(c2)Cc2ccccc2-3)c2ccc(F)cc21` was run?
The inhibition was 26%.

With `Cc1nc(-c2ccccc2)ncc1/C=C1\C=C(CC(=O)O)c2cc(F)ccc21` as the compound, how does the inhibition read?
Its inhibition is 19%.

Which inhibition does the source give for `CCOC(=O)C(C)C1=C/C(=C\c2ccc(-c3ccccc3)cc2)c2ccc(F)cc21` (configuration not stated) here?
Its inhibition is 0%.

How did the inhibition turn out when `CS(=O)(=O)c1ccc(-c2cccc(/C=C3\C=C(CC(=O)O)c4cc(F)ccc43)n2)cc1` was run?
The inhibition was 54%.

With `O=C(O)CC1=C/C(=C\c2ccc([S+]([O-])C(F)(F)F)cc2)c2ccc(F)cc21` (configuration not stated) as the compound, how does the inhibition read?
The inhibition was 15%.

With `CSc1ccc(-c2ccc(/C=C3\C=C(CC(=O)O)c4cc(F)ccc43)cc2)cc1` as the compound, how does the inhibition read?
The inhibition was 18%.

With `COc1ccc2c(c1)C(CC(=O)O)=C/C2=C\c1ccc(-c2ccccc2)cc1` as the compound, how does the inhibition read?
The inhibition was 2%.

How did the inhibition turn out when `O=C(O)CC1=C/C(=C\c2ccc3cccnc3c2)c2ccc(F)cc21` was run?
Its inhibition is 16%.

Which inhibition does the source give for `CCOC(=O)C(C)(C)C1=C/C(=C\c2cccc(-c3ccccc3)c2)c2ccc(F)cc21` here?
Its inhibition is 4%.
